Data from ChEMBL document CHEMBL4842350, “Discovery of a Novel Bromodomain and Extra Terminal Domain (BET) Protein Inhibitor, I-BET282E, Suitable for Clinical Progression” (J Med Chem, 2021).

Experiments:
[1] = molecular target: T1, Cytochrome P450 3A4 (Homo sapiens, UniProt P08684); experiment: Inhibition of recombinant human CYP3A4 expressed in Escherichia coli using VG as probe substrate incubated for 15 to 60 mins by fluorometric assay; format: ADME
[2] = molecular target: Bromodomain-containing protein 4 (Homo sapiens, UniProt O60885, Y390A); experiment: Displacement of Alexa Fluor 647 labelled ligand from recombinant human N-terminal 6His-tagged BRD4-BD1 Y390A mutant (1 to 477 residue) expressed in Escherichia coli incubated for 30 mins by TR-FRET assay
[3] = Unbound fraction in Wistar Han rat blood at 100 to 1000 ng/ml by LC-MS/MS-based rapid equilibrium dialysis method; format: ADME, tissue-based; settings: dose 100-1000 ng/ml
How it was run: (§1)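 Whole blood (male Balb/C mouse, male Wistar Han rat, male Beagle dog; human from one unmedicated donor) spiked to nominal 100 and 1000 ng/mL; 10 min at 37 °C, then rapid equilibrium dialysis against PBS 4 h at 37 °C, 100 rpm. Matrix-matched acetonitrile extraction, LC-MS/MS; mean of n = 6.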

[4] = Unbound fraction in Beagle dog blood at 100 to 1000 ng/ml by LC-MS/MS-based rapid equilibrium dialysis method; format: ADME, tissue-based, Canis lupus familiaris; settings: dose 100-1000 ng/ml; how it was run: as §1
[5] = Unbound fraction in human blood at 100 to 1000 ng/ml by LC-MS/MS-based rapid equilibrium dialysis method; format: ADME, tissue-based; settings: dose 100-1000 ng/ml; how it was run: as §1
[6] = molecular target: T2, Cytochrome P450 1A2 (Homo sapiens, UniProt P05177); experiment: Inhibition of recombinant human CYP1A2 expressed in Escherichia coli using ER as probe substrate incubated for 15 to 60 mins by fluorometric assay; format: ADME
T2 sequence (P05177 whole entry): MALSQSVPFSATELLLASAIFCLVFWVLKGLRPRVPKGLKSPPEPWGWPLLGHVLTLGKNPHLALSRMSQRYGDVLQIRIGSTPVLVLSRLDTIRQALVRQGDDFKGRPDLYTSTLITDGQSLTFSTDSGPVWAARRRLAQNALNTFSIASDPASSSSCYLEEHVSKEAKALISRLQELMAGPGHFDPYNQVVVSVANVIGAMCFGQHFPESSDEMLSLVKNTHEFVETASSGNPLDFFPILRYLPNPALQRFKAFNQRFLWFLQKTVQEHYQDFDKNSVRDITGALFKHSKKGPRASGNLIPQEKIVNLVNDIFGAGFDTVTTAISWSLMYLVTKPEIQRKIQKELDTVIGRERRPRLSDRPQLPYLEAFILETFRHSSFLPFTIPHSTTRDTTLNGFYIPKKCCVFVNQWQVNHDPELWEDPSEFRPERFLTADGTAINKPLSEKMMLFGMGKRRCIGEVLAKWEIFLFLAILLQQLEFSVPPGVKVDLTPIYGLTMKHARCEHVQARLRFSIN
How it was run: (§2)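 Recombinant human CYPs coexpressed with NADPH reductase in E. coli bactosomes (0.1 mg protein/mL); profluorescent substrates ER (1A2), BMC (2C19), MMC (2D6), VividGreen or VividRed (3A4).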

[7] = molecular target: Cytochrome P450 2C19 (Homo sapiens, UniProt P33261); experiment: Inhibition of recombinant human CYP2C19 expressed in Escherichia coli using BMC as probe substrate incubated for 15 to 60 mins by fluorometric assay; format: ADME; how it was run: as §2
Sequence of Cytochrome P450 2C19 (P33261 whole entry): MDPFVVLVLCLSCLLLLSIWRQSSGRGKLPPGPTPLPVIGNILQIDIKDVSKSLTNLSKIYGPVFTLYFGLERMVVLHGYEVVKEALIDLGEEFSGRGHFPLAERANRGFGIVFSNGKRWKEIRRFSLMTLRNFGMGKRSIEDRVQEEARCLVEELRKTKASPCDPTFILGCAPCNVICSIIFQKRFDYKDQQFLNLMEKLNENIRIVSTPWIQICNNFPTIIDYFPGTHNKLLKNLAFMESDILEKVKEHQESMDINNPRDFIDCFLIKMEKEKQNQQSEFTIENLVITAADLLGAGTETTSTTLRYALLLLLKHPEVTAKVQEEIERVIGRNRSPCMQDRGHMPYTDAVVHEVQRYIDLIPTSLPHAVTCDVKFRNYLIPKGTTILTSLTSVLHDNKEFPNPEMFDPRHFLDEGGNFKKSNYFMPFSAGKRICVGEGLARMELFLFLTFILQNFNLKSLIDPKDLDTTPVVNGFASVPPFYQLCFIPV

[8] = molecular target: T1, Cytochrome P450 3A4; experiment: Inhibition of recombinant human CYP3A4 expressed in Escherichia coli using VR as probe substrate incubated for 15 to 60 mins by fluorometric assay; format: ADME; how it was run: as §2
[9] = Clearance in Wistar Han rat blood at 1 mg/kg/hr, iv measured upto 26 hrs by LC-MS/MS analysis; format: ADME, organism-based
[10] = Total blood clearance in CD1 mouse at 1 mg/kg/hr, iv measured upto 24 hrs by LC-MS/MS analysis relative to hepatic blood flow; format: ADME, organism-based; settings: in vivo
How it was run: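 Surgically cannulated male CD1 mice (n = 3), 1 h iv infusion via jugular vein at 1 mg/kg/h (0.2 mg/mL in 2% DMSO/98% 10% Kleptose HPB in saline, 5 mL/kg/h). Tail-vein blood to 24 h plus terminal cardiac sample at 26 h; LC-MS/MS, LLQ 5 ng/mL. Mean ± SD.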

[11] = Total blood clearance in Wistar Han rat at 1 mg/kg/hr, iv measured upto 26 hrs by LC-MS/MS analysis relative to hepatic blood flow; format: ADME, organism-based; settings: in vivo
[12] = Total blood clearance in Beagle dog at 1 mg/kg/hr, iv measured upto 28 hrs by LC-MS/MS analysis relative to hepatic blood flow; format: ADME, organism-based, Canis lupus familiaris; settings: in vivo
[13] = Volume of distribution at steady state in Beagle dog at 1 mg/kg/hr, iv measured upto 28 hrs by LC-MS/MS analysis; format: ADME, organism-based, Canis lupus familiaris; settings: in vivo, read-out: Vdss
[14] = Half life in Wistar Han rat at 1 mg/kg/hr, iv measured upto 26 hrs by LC-MS/MS analysis; format: ADME, organism-based; settings: in vivo
[15] = Oral bioavailability in CD1 mouse at 3 mg/kg measured upto 8 hrs by LC-MS/MS analysis; format: ADME, organism-based; settings: in vivo
How it was run: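 Naive male CD1 mice (n = 3) given 3 mg/kg by oral gavage as suspension in 1% (w/v) methylcellulose 400, 0.6 mg/mL. Tail-vein blood to 8 h plus terminal cardiac sample at 12 h; LC-MS/MS, LLQ 5 ng/mL.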

[16] = AUC(0 to t) in Wistar Han rat at 1 mg/kg, po measured upto 24 hrs by HPLC-MS/MS analysis; format: ADME, organism-based; parameters: route oral, dose 1 mg/kg, time <=24; settings: in vivo
How it was run: (§3)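 Oral suspension in 1% (w/v) hydroxypropylmethyl cellulose in water; male rats (n = 3) and male dogs (n = 4). AUC taken from 0 h to last quantifiable time point; Cmax is maximum observed plasma concentration; Tmax reported as median. Mean ± SD.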

[17] = AUC(0 to t) in Beagle dog at 5 mg/kg, po measured upto 24 hrs by HPLC-MS/MS analysis; format: ADME, organism-based, Canis lupus familiaris; parameters: route oral, dose 5 mg/kg, time <=24; settings: in vivo; how it was run: as §3
[18] = Cmax in Wistar Han rat at 1 mg/kg, po measured upto 24 hrs by HPLC-MS/MS analysis; format: ADME, organism-based; parameters: route oral, dose 1 mg/kg, time <=24; settings: in vivo; how it was run: as §3
[19] = Cmax in Beagle dog at 5 mg/kg, po measured upto 24 hrs by HPLC-MS/MS analysis; format: ADME, organism-based, Canis lupus familiaris; parameters: route oral, dose 5 mg/kg, time <=24; settings: in vivo; how it was run: as §3
[20] = Tmax in Beagle dog at 5 mg/kg, po measured upto 24 hrs by HPLC-MS/MS analysis; format: ADME, organism-based, Canis lupus familiaris; settings: in vivo; how it was run: as §3
[21] = molecular target: CREB-binding protein (Homo sapiens) (UniProt Q92793); experiment: Binding affinity to CBP (unknown origin) assessed as change in melting temperature
Sequence of CREB-binding protein (Homo sapiens) (Q92793 2-2442 limits assumed): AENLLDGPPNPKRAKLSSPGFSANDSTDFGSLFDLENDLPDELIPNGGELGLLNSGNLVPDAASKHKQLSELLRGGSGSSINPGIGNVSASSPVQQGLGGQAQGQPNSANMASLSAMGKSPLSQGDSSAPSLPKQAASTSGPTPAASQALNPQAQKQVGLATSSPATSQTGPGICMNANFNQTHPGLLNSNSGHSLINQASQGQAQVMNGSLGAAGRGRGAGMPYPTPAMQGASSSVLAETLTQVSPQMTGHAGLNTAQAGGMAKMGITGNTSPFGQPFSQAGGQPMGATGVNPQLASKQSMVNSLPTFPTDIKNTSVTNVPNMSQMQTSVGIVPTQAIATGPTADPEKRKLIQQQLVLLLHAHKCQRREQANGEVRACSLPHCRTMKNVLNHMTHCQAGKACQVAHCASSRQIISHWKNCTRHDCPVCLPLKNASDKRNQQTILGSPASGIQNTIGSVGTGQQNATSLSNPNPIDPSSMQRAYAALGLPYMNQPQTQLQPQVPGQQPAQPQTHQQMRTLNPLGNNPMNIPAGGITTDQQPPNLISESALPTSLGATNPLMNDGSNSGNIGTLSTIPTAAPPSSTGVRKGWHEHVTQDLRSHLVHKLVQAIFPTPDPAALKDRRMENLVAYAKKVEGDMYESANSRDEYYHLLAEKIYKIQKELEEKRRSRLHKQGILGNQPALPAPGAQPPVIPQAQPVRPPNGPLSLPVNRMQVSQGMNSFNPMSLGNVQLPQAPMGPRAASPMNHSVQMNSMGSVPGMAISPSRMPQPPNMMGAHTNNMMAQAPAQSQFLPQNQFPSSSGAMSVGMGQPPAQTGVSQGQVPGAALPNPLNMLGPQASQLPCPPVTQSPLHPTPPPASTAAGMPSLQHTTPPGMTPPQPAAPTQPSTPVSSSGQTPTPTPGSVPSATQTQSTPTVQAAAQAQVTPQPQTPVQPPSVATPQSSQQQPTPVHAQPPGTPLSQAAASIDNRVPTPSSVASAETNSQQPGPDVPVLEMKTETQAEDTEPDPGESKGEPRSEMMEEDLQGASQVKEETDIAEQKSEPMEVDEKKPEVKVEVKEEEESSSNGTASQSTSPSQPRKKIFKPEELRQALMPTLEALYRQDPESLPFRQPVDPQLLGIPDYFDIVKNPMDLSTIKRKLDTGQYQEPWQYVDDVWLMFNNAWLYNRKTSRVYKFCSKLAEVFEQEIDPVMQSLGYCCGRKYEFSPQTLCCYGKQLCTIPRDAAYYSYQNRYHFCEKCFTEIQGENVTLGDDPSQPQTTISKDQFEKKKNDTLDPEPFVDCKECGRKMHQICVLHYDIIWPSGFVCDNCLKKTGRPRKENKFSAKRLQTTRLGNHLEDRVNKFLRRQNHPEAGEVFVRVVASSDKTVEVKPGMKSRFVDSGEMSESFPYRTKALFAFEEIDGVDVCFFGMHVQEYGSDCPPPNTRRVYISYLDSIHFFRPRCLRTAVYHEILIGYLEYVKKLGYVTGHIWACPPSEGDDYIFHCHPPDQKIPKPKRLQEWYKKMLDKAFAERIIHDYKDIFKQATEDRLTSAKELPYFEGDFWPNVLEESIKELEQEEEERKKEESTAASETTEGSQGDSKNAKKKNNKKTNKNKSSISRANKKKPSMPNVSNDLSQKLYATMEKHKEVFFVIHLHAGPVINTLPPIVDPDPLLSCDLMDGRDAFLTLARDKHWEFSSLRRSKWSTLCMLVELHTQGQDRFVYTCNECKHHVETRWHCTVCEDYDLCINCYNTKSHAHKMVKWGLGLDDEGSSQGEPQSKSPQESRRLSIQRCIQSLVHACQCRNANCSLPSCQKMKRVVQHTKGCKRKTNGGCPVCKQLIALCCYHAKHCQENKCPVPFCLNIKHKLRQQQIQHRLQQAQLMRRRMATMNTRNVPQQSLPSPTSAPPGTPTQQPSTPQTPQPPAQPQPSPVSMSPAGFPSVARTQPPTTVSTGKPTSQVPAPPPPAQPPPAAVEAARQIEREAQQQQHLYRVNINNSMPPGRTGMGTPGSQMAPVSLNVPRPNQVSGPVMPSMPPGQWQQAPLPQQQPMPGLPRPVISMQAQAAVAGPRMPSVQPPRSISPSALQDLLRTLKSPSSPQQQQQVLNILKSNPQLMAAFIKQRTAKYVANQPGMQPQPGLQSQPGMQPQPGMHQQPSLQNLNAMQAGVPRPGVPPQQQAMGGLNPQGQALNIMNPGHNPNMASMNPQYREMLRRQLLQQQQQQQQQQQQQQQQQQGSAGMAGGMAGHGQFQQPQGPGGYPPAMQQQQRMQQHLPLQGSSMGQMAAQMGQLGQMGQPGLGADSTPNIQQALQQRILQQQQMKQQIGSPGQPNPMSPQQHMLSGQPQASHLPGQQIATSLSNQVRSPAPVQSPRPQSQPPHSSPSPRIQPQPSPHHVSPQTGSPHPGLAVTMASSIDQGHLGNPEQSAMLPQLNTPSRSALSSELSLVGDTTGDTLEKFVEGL

[22] = molecular target: CREB-binding protein (Homo sapiens) (UniProt Q92793); experiment: Binding affinity to CBP (unknown origin) by ITC assay
[23] = Passive permeability in MDCK cells; format: ADME, cell-based, Canis lupus familiaris; settings: dog, read-out: permeability
[24] = molecular target: Cytochrome P450 2C9 (Homo sapiens, UniProt P11712)
Sequence of Cytochrome P450 2C9 (P11712 whole entry): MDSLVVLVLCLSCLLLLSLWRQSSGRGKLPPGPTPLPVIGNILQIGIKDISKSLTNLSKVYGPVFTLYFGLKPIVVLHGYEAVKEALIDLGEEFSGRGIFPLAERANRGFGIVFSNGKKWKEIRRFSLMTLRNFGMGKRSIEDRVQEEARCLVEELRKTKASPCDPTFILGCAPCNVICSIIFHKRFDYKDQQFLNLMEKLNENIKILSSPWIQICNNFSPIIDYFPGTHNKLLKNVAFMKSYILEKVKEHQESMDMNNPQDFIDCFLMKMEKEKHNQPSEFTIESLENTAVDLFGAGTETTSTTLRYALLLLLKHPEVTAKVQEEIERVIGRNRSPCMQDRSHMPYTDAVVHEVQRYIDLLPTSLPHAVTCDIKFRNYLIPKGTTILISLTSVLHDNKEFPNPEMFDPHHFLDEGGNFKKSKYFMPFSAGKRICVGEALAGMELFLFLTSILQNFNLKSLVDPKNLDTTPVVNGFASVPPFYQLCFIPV

[25] = rat, hepatocytes, 2 h, 0.5 µM
[26] = dog, hepatocytes, 2 h, 0.5 µM
[27] = human, hepatocytes, 2 h, 0.5 µM
[28] = Oral bioavailability in Beagle dog at 3 mg/kg measured upto 24 hrs by HPLC-MS/MS analysis; settings: in vivo

T1 sequence (P08684 whole entry): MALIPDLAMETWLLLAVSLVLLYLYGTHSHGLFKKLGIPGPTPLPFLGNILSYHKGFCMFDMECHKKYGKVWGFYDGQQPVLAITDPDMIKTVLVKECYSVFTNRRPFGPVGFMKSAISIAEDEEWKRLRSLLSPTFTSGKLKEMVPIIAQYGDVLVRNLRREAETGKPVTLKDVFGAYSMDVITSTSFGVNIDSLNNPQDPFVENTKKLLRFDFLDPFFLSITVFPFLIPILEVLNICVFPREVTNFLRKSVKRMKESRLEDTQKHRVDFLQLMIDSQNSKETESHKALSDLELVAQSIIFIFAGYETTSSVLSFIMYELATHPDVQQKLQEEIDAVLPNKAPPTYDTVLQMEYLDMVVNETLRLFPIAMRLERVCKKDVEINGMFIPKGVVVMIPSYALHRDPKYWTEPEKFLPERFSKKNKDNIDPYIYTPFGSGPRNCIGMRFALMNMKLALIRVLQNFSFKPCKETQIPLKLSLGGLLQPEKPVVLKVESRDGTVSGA

- IC50 [1]: 25.1 µM
- IC50 [2]: 0.0398 µM
- fraction unbound [3]: 0.16
- fraction unbound [4]: 0.24
- fraction unbound [5]: 0.17
- IC50 [6]: > 50 µM
- IC50 [7]: > 50 µM
- IC50 [8]: > 50 µM
- clearance [9]: 20 mL/min/kg
- CLH [10]: 19%
- CLH [11]: 22%
- CLH [12]: 68%
- Vd [13]: 3.1 L/kg
- half-life [14]: 1.4 h
- bioavailability [15]: 51%
- AUC(0-t) at 24 h [16]: 467 ng·h/mL
- AUCt [17]: 367 ng·h/mL
- Cmax [18]: 125 ng/mL
- Cmax [19]: 177 ng/mL
- Tmax [20]: 0.75 h
- ΔTm [21]: 3.4 °C
- Activity [22]: 1730 nM
- Papp [23]: 34.6 ×10⁻⁶ cm/s
- IC50 [24]: > 50 µM
- CLint [25]: < 0.86 mL/min/g liver
- CLint [26]: 2.4 mL/min/g liver
- CLint [27]: < 0.86 mL/min/g liver
- F [28]: 31%
SMILES: COC[C@@H](C)n1c(C2CCOCC2)nc2cnc3cc(-c4c(C)noc4C)c(OC)cc3c21
